Here are results for seven compounds from ChEMBL document CHEMBL1144082, “Orizabins V-VIII, tetrasaccharide glycolipids from the Mexican scammony root (Ipomoea orizabensis)” (1999).

In brackets after ≈: the same amount, converted by molar mass. Some results are limits rather than exact numbers.

What all share (format): functional
The nature of test [1]: Cytotoxicity against human SQC1 cells after 72 hrs by SRB method. Conditions: SQC1, 72 h, read-out: ED50 (the source's name). In a few lines: (§1)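 Cell lines kept in RPMI 1640 with 10% fetal bovine serum, 37 °C, 5% CO2, 100% humidity. Log-phase cells treated in triplicate with glycolipids over 0.16–20 μg/mL for 72 h at 37 °C, 5% CO2. Cell concentration determined by sulforhodamine B staining; ED50 taken as dose inhibiting 50% of control growth. Ellipticine as positive control.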
Background: In SRB staining, fixed cells bind dye roughly in proportion to their protein.

The next test has as its system KB. The experiment in a line: Cytotoxicity against human KB cells after 72 hrs by SRB method. Conditions: read-out: ED50 (the source's name). In short, it runs like this:
as §1

A further test relates to OVCAR. As to the kind of experiment: Cytotoxicity against human OVCAR cells after 72 hrs by SRB method. Conditions: read-out: ED50 (the source's name). In a few lines:
as §1

The subject of another test is HCT-15. As to the kind of experiment: Cytotoxicity against human HCT-15 cells after 72 hrs by SRB method. The settings on record: HCT-15, 72 h, read-out: ED50 (the source's name). In a few lines:
as §1

As for `CCCCC[C@H]1CCCCCCCCCC(=O)O[C@@H]2[C@@H](O[C@@H]3O[C@H](C)[C@@H](O)[C@H](O)[C@H]3O)[C@H](C)O[C@@H](O[C@H]3[C@H](O[C@H]4[C@H](O1)O[C@H](C)[C@@H](O)[C@@H]4O)O[C@H](COC(=O)[C@H](C)[C@@H](C)O)[C@@H](O)[C@@H]3O)[C@@H]2OC(=O)[C@@H](C)CC` [ORIZABIN VII], the EC50 in test [1] is > 15 µg/mL; in the test with KB, 7 µg/mL (≈ 6.74 µM); in the test with OVCAR it was > 15 µg/mL; in the test on HCT-15 it was > 15 µg/mL.

For the compound `C/C=C(\C)C(=O)O[C@H]1[C@H](O)[C@@H](O)[C@H](O[C@@H]2[C@H]3OC(=O)CCCCCCCCC[C@H](CCCCC)O[C@@H]4O[C@H](C)[C@@H](O)[C@H](O)[C@H]4O[C@@H]4O[C@H](CO)[C@@H](O)[C@H](O)[C@H]4O[C@H](O[C@H]2C)[C@@H]3OC(=O)[C@@H](C)CC)O[C@@H]1C` [SCAMMONIN I], the EC50 in test [1] is > 15 µg/mL; with KB, 7 µg/mL (≈ 6.85 µM); with OVCAR, > 15 µg/mL; with HCT-15 it was > 15 µg/mL.

As to `CCCCC[C@H]1CCCCCCCCCC(=O)O[C@H]2[C@H](O)[C@@H](COC(=O)[C@H](C)[C@@H](C)O)O[C@@H](O[C@H]3[C@H](O1)O[C@H](C)[C@@H](O)[C@@H]3O)[C@@H]2O[C@@H]1O[C@@H](C)[C@H](O[C@@H]2O[C@H](C)[C@@H](O)[C@H](O)[C@H]2O)[C@@H](O)[C@H]1OC(=O)[C@@H](C)CC` [ORIZABIN VIII], the EC50 in test [1] is > 15 µg/mL; in the test on KB, 7 µg/mL (≈ 6.74 µM); in the test on OVCAR it was > 15 µg/mL; with HCT-15 it was > 15 µg/mL.

In the case of `Cc1c2ccncc2c(C)c2c1[nH]c1ccccc12` [ELLIPTECINE], the EC50 is 0.41 µg/mL (≈ 1.66 µM) in test [1], 0.33 µg/mL (≈ 1.34 µM) in the test with KB, 0.58 µg/mL (≈ 2.35 µM) with OVCAR and 0.24 µg/mL (≈ 0.974 µM) in the test on HCT-15.

Turning to `CCCCC[C@H]1CCCCCCCCCC(=O)O[C@@H]2[C@@H](O[C@@H]3O[C@H](C)[C@@H](OC(=O)[C@H](C)[C@@H](C)O)[C@H](O)[C@H]3O)[C@H](C)O[C@@H](O[C@H]3[C@H](O[C@H]4[C@H](O1)O[C@H](C)[C@@H](O)[C@@H]4O)O[C@H](CO)[C@@H](O)[C@@H]3O)[C@@H]2OC(=O)[C@@H](C)CC` [ORIZABIN V], the EC50 in test [1] is > 15 µg/mL; in the test on KB, 7 µg/mL (≈ 6.74 µM); in the test on OVCAR, > 15 µg/mL; in the test on HCT-15 it was > 15 µg/mL.

Turning to `CCCCC[C@H]1CCCCCCCCCC(=O)O[C@@H]2[C@@H](O[C@@H]3O[C@H](C)[C@@H](O)[C@H](O)[C@H]3O)[C@H](C)O[C@@H](O[C@H]3[C@H](O[C@H]4[C@H](O1)O[C@H](C)[C@@H](O)[C@@H]4O)O[C@H](COC(=O)[C@@H](C)CC)[C@@H](O)[C@@H]3O)[C@@H]2OC(=O)[C@H](C)[C@@H](C)O` [ORIZABIN VI], the EC50 was > 15 µg/mL in test [1], 7 µg/mL (≈ 6.74 µM) in the test on KB, > 15 µg/mL in the test with OVCAR and > 15 µg/mL with HCT-15.

Take `CCCCC[C@H]1CCCCCCCCCC(=O)O[C@@H]2[C@@H](O[C@@H]3O[C@H](C)[C@@H](O)[C@H](O)[C@H]3O)[C@H](C)O[C@@H](O[C@H]3[C@H](O[C@H]4[C@H](O1)O[C@H](C)[C@@H](O)[C@@H]4O)O[C@H](CO)[C@@H](O)[C@@H]3O)[C@@H]2OC(=O)[C@@H](C)CC` [SCAMMONIN II]: the EC50 was > 15 µg/mL in test [1], 7 µg/mL (≈ 7.45 µM) with KB, > 15 µg/mL in the test on OVCAR and > 15 µg/mL with HCT-15.
